Data from ChEMBL document CHEMBL1152176, “Pyrazoline-based mycobactin analogues as MAO-inhibitors” (Bioorg Med Chem Lett, 2008).

Assays:
[1] = Inhibition of rat liver monoamine oxidase by Lineweaver-Burke plot
[2] = molecular target: T1, Amine oxidase [flavin-containing] B (Rattus norvegicus, UniProt P19643); assay: Inhibition of MAOB in rat liver homogenates preincubated for 60 mins; assay type: tissue-based
T1 sequence (P19643 whole entry): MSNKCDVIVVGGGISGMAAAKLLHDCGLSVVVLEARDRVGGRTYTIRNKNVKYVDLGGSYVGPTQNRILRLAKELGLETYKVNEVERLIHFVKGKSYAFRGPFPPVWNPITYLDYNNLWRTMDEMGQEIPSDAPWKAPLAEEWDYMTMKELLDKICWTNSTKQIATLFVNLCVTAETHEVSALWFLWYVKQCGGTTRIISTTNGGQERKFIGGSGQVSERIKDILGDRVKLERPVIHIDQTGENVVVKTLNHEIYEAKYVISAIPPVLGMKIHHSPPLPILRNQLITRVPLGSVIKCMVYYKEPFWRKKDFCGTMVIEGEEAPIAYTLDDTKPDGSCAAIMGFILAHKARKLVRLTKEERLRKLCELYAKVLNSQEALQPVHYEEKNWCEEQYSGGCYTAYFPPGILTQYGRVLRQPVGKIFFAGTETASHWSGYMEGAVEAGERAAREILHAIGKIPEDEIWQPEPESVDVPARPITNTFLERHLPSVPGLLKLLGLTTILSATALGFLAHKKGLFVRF

[3] = molecular target: T2, Amine oxidase [flavin-containing] A (Rattus norvegicus, UniProt P21396); assay: Inhibition of MAOA in rat liver homogenates preincubated for 60 mins; assay type: tissue-based
T2 sequence (P21396 whole entry): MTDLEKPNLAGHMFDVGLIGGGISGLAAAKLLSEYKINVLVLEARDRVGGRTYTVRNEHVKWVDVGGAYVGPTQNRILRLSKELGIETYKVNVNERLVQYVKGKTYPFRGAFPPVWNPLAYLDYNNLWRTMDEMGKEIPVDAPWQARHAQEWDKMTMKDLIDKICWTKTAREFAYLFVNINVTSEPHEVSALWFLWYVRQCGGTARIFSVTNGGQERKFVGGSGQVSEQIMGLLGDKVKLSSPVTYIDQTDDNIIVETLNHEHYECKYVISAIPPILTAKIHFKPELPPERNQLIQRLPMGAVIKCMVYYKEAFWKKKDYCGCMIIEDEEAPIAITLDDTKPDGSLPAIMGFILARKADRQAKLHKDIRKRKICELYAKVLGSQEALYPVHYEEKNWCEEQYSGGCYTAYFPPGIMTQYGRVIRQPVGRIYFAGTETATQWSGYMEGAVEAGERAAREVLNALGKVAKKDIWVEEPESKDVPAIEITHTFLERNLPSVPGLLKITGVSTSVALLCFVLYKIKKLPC
Summary of the method: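 Rat liver MAO assayed by Holt's spectrophotometric method. The chromogenic mix was vanillinic acid, 4-aminoantipyrine and peroxidase type II in potassium phosphate pH 7.6, preincubated with p-tyramine. Inhibitors were preincubated with enzyme at 37 °C for 60 min. A498 was read at 37 °C for 60 min. IC50 came from residual activity versus [I]; mean of three independent experiments.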

Structure (SMILES)	Ki [1]	IC50 [2]	IC50 [3]
O=C(NCCN1CCOCC1)c1ccc(Cl)cc1 [MOCLOBEMIDE]	2.25 µM	480 µM	
Oc1ccc(C2=NN(C(=S)Nc3ccccc3)C(c3ccc(O)cc3)C2)cc1 (configuration not stated)	30.6 µM	486 µM	32.1 µM
COc1ccc(NC(=S)N2N=C(c3ccccc3O)CC2c2ccc(O)cc2)cc1 (configuration not stated)	39.2 µM	41.1 µM	401 µM
Oc1ccccc1C1=NN(C(=S)Nc2ccccc2)C(c2cccs2)C1 (configuration not stated)			5.56 µM
COc1ccc(NC(=S)N2N=C(c3ccccc3O)CC2c2ccccc2O)cc1 (configuration not stated)	36.2 µM	40.8 µM	470 µM
NC(=S)N1N=C(c2ccccc2O)CC1c1ccc(O)cc1 (configuration not stated)	15.2 µM	19.5 µM	466 µM
COc1cc(C2CC(c3ccccc3O)=NN2C(=S)Nc2ccccc2)ccc1O (configuration not stated)	62.7 µM	451 µM	40.1 µM
Oc1ccc(C2CC(c3ccccc3O)=NN2C(=S)Nc2ccccc2)cc1 (configuration not stated)	50.5 µM	400 µM	67.2 µM
COc1ccccc1NC(=S)N1N=C(c2ccccc2O)CC1c1ccc(O)cc1 (configuration not stated)		144 µM	151 µM
Oc1ccccc1C1=NN(C(=S)Nc2ccccc2)C(c2ccco2)C1 (configuration not stated)	27.5 µM	440 µM	33.4 µM
Oc1ccccc1C1=NN(C(=S)Nc2ccccc2)C(c2ccc(Cl)cc2)C1 (configuration not stated)	20.1 µM	400 µM	23.2 µM
COc1ccccc1NC(=S)N1N=C(c2ccccc2O)CC1c1ccccc1O (configuration not stated)		171 µM	144 µM
Oc1ccc(C2CC(c3ccc(O)cc3O)=NN2C(=S)Nc2ccccc2)cc1 (configuration not stated)	80 µM	470 µM	58.6 µM
COc1ccc(NC(=S)N2N=C(c3ccc(O)cc3O)CC2c2ccc(O)cc2)cc1 (configuration not stated)	85.5 µM	456 µM	69.6 µM
Oc1ccccc1C1=NN(C(=S)Nc2ccccc2)C(c2ccccc2O)C1 (configuration not stated)	48.5 µM	420 µM	58.1 µM
COc1cc(C2CC(c3ccc(O)cc3O)=NN2C(=S)Nc2ccccc2)ccc1O (configuration not stated)	79.2 µM	490 µM	65.6 µM
COc1ccccc1C1CC(c2ccccc2O)=NN1C(=S)Nc1ccccc1 (configuration not stated)	63.6 µM	419 µM	74.2 µM
COc1ccccc1NC(=S)N1N=C(c2ccc(O)cc2O)CC1c1ccc(O)cc1 (configuration not stated)		171 µM	148 µM

Structure (SMILES)	Ki [1]	IC50 [2]	IC50 [3]
Oc1ccc(C2CC(c3ccccc3)=NN2C(=S)Nc2ccccc2)cc1 (configuration not stated)	40.6 µM	48.6 µM	476 µM
Cc1ccccc1NC(=S)N1N=C(c2ccccc2O)CC1c1ccccc1O (configuration not stated)		180 µM	170 µM
Cc1ccc(NC(=S)N2N=C(c3ccccc3O)CC2c2ccccc2O)cc1 (configuration not stated)	35 µM	37.7 µM	400 µM
Cc1ccccc1NC(=S)N1N=C(c2ccccc2O)CC1c1ccc(O)cc1 (configuration not stated)		180 µM	189 µM
COc1cc(C2CC(c3ccccc3O)=NN2C(=S)Nc2ccc(C)cc2)ccc1O (configuration not stated)	75.1 µM	481 µM	50.6 µM
Oc1ccccc1C1=NN(C(=S)Nc2ccccc2)C(c2ccccc2Cl)C1 (configuration not stated)	18.6 µM	455 µM	20 µM
Oc1ccccc1C1CC(c2ccccc2)=NN1C(=S)Nc1ccccc1 (configuration not stated)	34.7 µM	35.5 µM	451 µM
C#CCN(C)CCCOc1ccc(Cl)cc1Cl [CLORGILINE]	1.99 µM		
COc1ccc(NC(=S)N2N=C(c3ccccc3O)CC2c2ccc(O)c(OC)c2)cc1 (configuration not stated)	60.5 µM	477 µM	48.9 µM
COc1cc(C2CC(c3ccccc3O)=NN2C(=S)Nc2ccccc2OC)ccc1O (configuration not stated)		201 µM	170 µM
Oc1ccccc1C1=NN(C(=S)Nc2ccccc2)C(c2ccccc2)C1 (configuration not stated)	40.2 µM	439 µM	49.2 µM
C#CCN(C)[C@H](C)Cc1ccccc1 [SELEGILINE]	1.9 µM		
Cc1ccc(NC(=S)N2N=C(c3ccccc3O)CC2c2ccc(O)cc2)cc1 (configuration not stated)	42.9 µM	46.1 µM	475 µM
COc1cc(C2CC(c3ccc(O)cc3O)=NN2C(=S)Nc2ccccc2OC)ccc1O (configuration not stated)		170 µM	180 µM
COc1ccc(NC(=S)N2N=C(c3ccc(O)cc3O)CC2c2ccc(O)c(OC)c2)cc1 (configuration not stated)	71.1 µM	475 µM	53.4 µM
COc1cc(C2CC(c3ccccc3O)=NN2C(=S)Nc2ccccc2C)ccc1O (configuration not stated)		198 µM	201 µM
C#CCN(C)Cc1ccccc1 [PARGYLINE]	3.25 µM	3.85 µM	
COc1ccc(C2CC(c3ccccc3O)=NN2C(=S)Nc2ccccc2)cc1 (configuration not stated)	2.5 µM	415 µM	2.84 µM
